Assay results: ChEMBL document CHEMBL1208718, “Rational design of a novel peripherally-restricted, orally active CB(1) cannabinoid antagonist containing a 2,3-diarylpyrrole motif” (Bioorg Med Chem Lett, 2010)
One block for each compound: values may come before it.

How the values were obtained:
Mus musculus [1] = experiment: Ex vivo displacement of [3H]CP-55940 from mouse brain homogenates without cerebellum at 10 mg/kg, iv after 30 mins; format: functional
In short: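 Mice dosed iv at 10 mg/kg and killed by decapitation 30 min later. Brain homogenized without cerebellum, and inhibition of [3H]-CP55940 binding measured in the homogenate.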

Cannabinoid receptor 1 [2] = biological target: Cannabinoid receptor 1 (Rattus norvegicus, UniProt P20272); experiment: Binding affinity to CB1 receptor in rat brain synaptosomal membranes; format: cell membranes
[3] = biological target: T1, Cannabinoid receptor 2 (Rattus norvegicus) (UniProt Q9QZN9); experiment: Binding affinity to CB2 receptor in rat spleen homogenates at 1 uM; format: tissue-based
T1 sequence (whole entry): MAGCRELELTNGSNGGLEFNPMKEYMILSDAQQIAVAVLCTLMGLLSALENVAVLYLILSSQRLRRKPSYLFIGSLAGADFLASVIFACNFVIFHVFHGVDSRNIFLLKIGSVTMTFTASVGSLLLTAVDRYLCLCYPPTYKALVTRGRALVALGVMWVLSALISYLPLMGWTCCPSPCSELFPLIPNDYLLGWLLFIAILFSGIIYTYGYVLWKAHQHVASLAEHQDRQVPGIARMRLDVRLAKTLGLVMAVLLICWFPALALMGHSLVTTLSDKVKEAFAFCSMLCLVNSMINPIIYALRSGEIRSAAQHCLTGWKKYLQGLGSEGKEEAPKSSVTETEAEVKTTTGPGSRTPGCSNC

Mus musculus [4] = experiment: Reversal of CP-55940-induced hypothermia in po dosed mouse at 30 mg/kg, po; format: functional
In short: (§1)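 Mice dosed orally with antagonist, then challenged with CP55940 0.3 mg/kg ip to induce hypothermia. Reversal scored as DE50 (mg/kg po) or as % reversal at a single oral dose.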

[5] = Cmax in Swiss CD1 mouse at 10 mg/kg, po after 2 hrs; format: ADME, organism-based; parameters: dose 10 mg/kg, route oral; details: in vivo
In short: (§2)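 Male Swiss CD1 mice received a single oral 10 mg/kg dose. Drug levels were measured in plasma (ng/mL) and brain (ng/g tissue) over 24 h.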

Liver microsomes [6] = experiment: Metabolic stability in human liver microsomes at 5 uM after 10 mins by HPLC analysis in presence of NADPH; format: ADME, Microsome
In short: (§3)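 Hepatic microsomal fractions from mouse, rat and human were used at 1 mg/mL microsomal protein, with 10 min incubation of substrate.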

Cannabinoid receptor 1 [7] = biological target: T2, Cannabinoid receptor 1 (Homo sapiens, UniProt P21554); experiment: Antagonist activity at CB1 receptor in forskolin-stimulated human U373-MG cells assessed as inhibition of CP-55940-induced cAMP accumulation; format: functional, cell-based, U-373MG ATCC
In short: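 Human U373-MG cells; forskolin-stimulated cAMP accumulation was inhibited with CP55940, and the antagonist was tested over a range of concentrations for reversal of that inhibition. The EC50 was derived from the concentration–response.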

Liver microsomes [8] = experiment: Metabolic stability in rat liver microsomes at 5 uM after 10 mins by HPLC analysis in presence of NADPH; format: ADME, Microsome; in short: as §3
Cannabinoid receptor 1 [9] = biological target: T2, Cannabinoid receptor 1; experiment: Inhibition of human recombinant CB1 receptor expressed in CHO cells; format: cell-based
[10] = Metabolic stability in mouse liver microsomes at 5 uM after 10 mins by HPLC analysis in presence of NADPH; format: ADME, Microsome; in short: as §3
[11] = Oral bioavailability in Swiss CD1 mouse at 10 mg/kg; details: in vivo
[12] = AUC (0 to 24 hrs) ratio in brain to plasma of Swiss CD1 mouse at 10 mg/kg, po; format: ADME, organism-based; parameters: dose 10 mg/kg, route oral
[13] = Drug level in Swiss CD1 mouse brain assessed per gram of tissue at 10 mg/kg, po after 6 hrs; format: ADME, organism-based; parameters: dose 10 mg/kg, route oral; details: read-out: Drug uptake; in short: as §2
Mus musculus [14] = experiment: Reversal of CP-55940-induced inhibition of intestinal transit in po dosed mouse; format: functional
In short: (§4)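 Mice dosed orally with antagonist, then given CP55940 0.15 mg/kg ip to inhibit intestinal transit. Reversal scored as DE50 (mg/kg po) or as % reversal at a single oral dose.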

Mus musculus [15] = experiment: Reversal of CP-55940-induced hypothermia in po dosed mouse; format: functional; in short: as §1
Mus musculus [16] = experiment: Reversal of CP-55940-induced inhibition of intestinal transit in mouse at 10 mg/kg, po; format: functional; parameters: scale not given: the % may be the effect or the level left; in short: as §4

Chain of Cannabinoid receptor 1 (Rattus norvegicus, UniProt P20272) (P20272 whole entry): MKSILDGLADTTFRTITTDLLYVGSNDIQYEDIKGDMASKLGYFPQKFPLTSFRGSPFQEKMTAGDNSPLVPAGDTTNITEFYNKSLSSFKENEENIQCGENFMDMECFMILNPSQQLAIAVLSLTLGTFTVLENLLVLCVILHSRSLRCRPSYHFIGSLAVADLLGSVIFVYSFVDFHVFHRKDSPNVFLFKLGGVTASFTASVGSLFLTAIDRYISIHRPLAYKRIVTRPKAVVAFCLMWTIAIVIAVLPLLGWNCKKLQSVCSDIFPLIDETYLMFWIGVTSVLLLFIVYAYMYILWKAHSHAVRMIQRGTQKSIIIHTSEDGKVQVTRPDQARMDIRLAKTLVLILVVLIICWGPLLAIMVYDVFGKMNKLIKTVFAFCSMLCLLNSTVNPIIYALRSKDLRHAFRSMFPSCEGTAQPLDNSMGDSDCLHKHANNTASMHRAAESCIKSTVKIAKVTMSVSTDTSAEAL
T2 sequence (P21554 whole entry): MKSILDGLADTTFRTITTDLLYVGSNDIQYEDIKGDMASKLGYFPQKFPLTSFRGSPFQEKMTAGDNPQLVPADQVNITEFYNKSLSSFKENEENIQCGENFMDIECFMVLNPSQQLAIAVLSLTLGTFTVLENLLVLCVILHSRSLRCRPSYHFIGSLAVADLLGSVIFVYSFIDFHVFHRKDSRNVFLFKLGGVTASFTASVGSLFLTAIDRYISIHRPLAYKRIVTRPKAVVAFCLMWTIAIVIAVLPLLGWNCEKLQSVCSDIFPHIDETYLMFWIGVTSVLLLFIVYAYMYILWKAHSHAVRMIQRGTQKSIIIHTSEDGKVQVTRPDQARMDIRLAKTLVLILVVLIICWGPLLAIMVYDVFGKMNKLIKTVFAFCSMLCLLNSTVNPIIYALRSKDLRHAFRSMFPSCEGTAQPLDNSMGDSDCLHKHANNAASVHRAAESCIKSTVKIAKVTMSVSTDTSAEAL

SMILES: Cn1c(C(=O)N2CCC(C(N)=O)(c3ccccc3)CC2)cc(-c2ccc(Cl)cc2Cl)c1-c1ccc(Cl)cc1
inhibition in vivo at 10 mg/kg (Mus musculus [1]): 86% | IC50 (Cannabinoid receptor 1 [2]): 0.7 nM | inhibition [3]: 17%

IC50 (Cannabinoid receptor 1 [2]): 160 nM | inhibition [3]: 52%
SMILES: CC(C)(CCCn1c(C(=O)N2CCC(C(N)=O)(N3CCCCC3)CC2)cc(-c2ccc(Cl)cc2Cl)c1-c1ccc(Cl)cc1)C(=O)O

SMILES: CS(=O)(=O)CCn1c(C(=O)N2CCC(C(N)=O)(N3CCCCC3)CC2)cc(-c2ccc(Cl)cc2Cl)c1-c1ccc(Cl)cc1
inhibition in vivo at 10 mg/kg (Mus musculus [1]): 19% | IC50 (Cannabinoid receptor 1 [2]): 0.4 nM | inhibition [3]: 26%

SMILES: CS(=O)(=O)NCCCn1c(C(=O)N2CCC(C(N)=O)(N3CCC(F)(F)CC3)CC2)cc(-c2ccc(Cl)cc2Cl)c1-c1ccc(Cl)cc1
Activity (Mus musculus [4]): 0% | Cmax [5]: 570 ng/mL | Stability (Liver microsomes [6]): Stable | EC50 (Cannabinoid receptor 1 [7]): 15 nM | Stability (Liver microsomes [8]): Stable | IC50 (Cannabinoid receptor 1 [9]): 1.4 nM | inhibition in vivo at 10 mg/kg (Mus musculus [1]): 28% | Stability [10]: Stable | bioavailability [11]: 37% | Kp [12]: 0.01 | IC50 (Cannabinoid receptor 1 [2]): 1 nM | concentration at 6 h [13]: 6.4 ng/g | ED50 (Mus musculus [14]): 2.4 mg/kg | inhibition [3]: 39%

SMILES: CC1(C)CCN(C2(C(N)=O)CCN(C(=O)c3cc(-c4ccc(Cl)cc4Cl)c(-c4ccc(Cl)cc4)n3CCCNS(C)(=O)=O)CC2)CC1
Activity (Mus musculus [4]): 0% | inhibition in vivo at 10 mg/kg (Mus musculus [1]): 33% | IC50 (Cannabinoid receptor 1 [2]): 4.3 nM | ED50 (Mus musculus [14]): 4.1 mg/kg | inhibition [3]: 27%

IC50 (Cannabinoid receptor 1 [2]): 180 nM | inhibition [3]: 14%
SMILES: NC(=O)C1(N2CCCCC2)CCN(C(=O)c2cc(-c3ccc(Cl)cc3Cl)c(-c3ccc(Cl)cc3)n2CCC(=O)O)CC1

SMILES: Cn1c(C(=O)N2CCC(C(N)=O)(N3CCOCC3)CC2)cc(-c2ccc(Cl)cc2Cl)c1-c1ccc(Cl)cc1
inhibition in vivo at 10 mg/kg (Mus musculus [1]): 32% | IC50 (Cannabinoid receptor 1 [2]): 34 nM | inhibition [3]: 42%

SMILES: N#CCCn1c(C(=O)N2CCC(C(N)=O)(N3CCCCC3)CC2)cc(-c2ccc(Cl)cc2Cl)c1-c1ccc(Cl)cc1
inhibition in vivo at 10 mg/kg (Mus musculus [1]): 39% | IC50 (Cannabinoid receptor 1 [2]): 8 nM | inhibition [3]: 18%

SMILES: Cc1c(C(=O)NN2CCCCC2)nn(-c2ccc(Cl)cc2Cl)c1-c1ccc(Cl)cc1 [RIMONABANT]
ED50 (Mus musculus [15]): 0.6 mg/kg | inhibition in vivo at 10 mg/kg (Mus musculus [1]): 100% | ED50 (Mus musculus [14]): 1 mg/kg | inhibition [3]: 66%

SMILES: Cn1c(C(=O)N2CCC(C(N)=O)(N3CCCCC3)CC2)cc(-c2ccc(Cl)cc2Cl)c1-c1ccc(Cl)cc1
inhibition in vivo at 10 mg/kg (Mus musculus [1]): 96% | IC50 (Cannabinoid receptor 1 [2]): 0.2 nM | inhibition [3]: 48%

SMILES: CS(=O)(=O)NCCCn1c(C(=O)N2CCC(C(N)=O)(N3CCCCC3)CC2)cc(-c2ccc(Cl)cc2Cl)c1-c1ccc(Cl)cc1
Activity (Mus musculus [16]): 51% | Activity (Mus musculus [4]): 1% | inhibition in vivo at 10 mg/kg (Mus musculus [1]): 18% | IC50 (Cannabinoid receptor 1 [2]): 1.4 nM | inhibition [3]: 16%
